In ChEMBL document CHEMBL3745658, “An Orally Bioavailable, Indole-3-glyoxylamide Based Series of Tubulin Polymerization Inhibitors Showing Tumor Growth Inhibition in a Mouse Xenograft Model of Head and Neck Cancer” (J Med Chem, 2015):
Converted amounts (≈) assume the structure as drawn. The source made the active and inactive calls. No cut-off for these calls is given here.

Assays:
Tubulin (Sus scrofa) [1] = biological target: T1, Tubulin (Sus scrofa) (UniProt P02554+P02550); test: Displacement of [3H]-paclitaxel from biotinylated porcine tubulin after 25 mins by competitive binding assay; type: protein assay
Summary of the method: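 Biotinylated porcine tubulin precoupled to SPA beads for 30 min at 4 °C, then 0.05 μM [3H]-paclitaxel and test compound added in G-PEM with 1 mM GTP, 3% DMSO, duplicate wells, 25 min at rt. Nonspecific binding taken with 1000-fold unlabeled excess. IC50 from seven-point semilog curves, four-parameter fit.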

Tubulin (Sus scrofa) [2] = biological target: T1, Tubulin (Sus scrofa); test: Potency index, ratio of vincristine IC50 to docetaxel IC50 for displacement of [3H]-paclitaxel from biotinylated porcine tubulin; type: protein assay
Tubulin (Sus scrofa) [3] = biological target: T1, Tubulin (Sus scrofa); test: Displacement of [3H]-vinblastine from biotinylated porcine tubulin after 15 mins by competitive binding assay; type: protein assay
Summary of the method: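 Biotinylated porcine tubulin, 0.2 μM [3H]-vinblastine, SPA beads and test compound combined together in G-PEM with 1 mM GTP, 3% DMSO, duplicate wells, 15 min at rt before counting. Nonspecific binding taken with 1000-fold unlabeled excess. IC50 from seven-point semilog curves, four-parameter fit.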

Tubulin (Sus scrofa) [4] = biological target: T1, Tubulin (Sus scrofa); test: (§1) Displacement of [3H]-colchicine from biotinylated porcine tubulin after 2 hrs by competitive binding assay; type: protein assay
Summary of the method: (§2)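 Biotinylated porcine tubulin (750 ng/well) with 0.1 μM [3H]-colchicine and test compound in G-PEM with 1 mM GTP, 3% DMSO, duplicate wells, 2 h at 37 °C. Streptavidin SPA beads then added for 45 min at 37 °C. Nonspecific binding taken with 1000-fold unlabeled excess. IC50 from seven-point semilog curves, four-parameter fit.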

[5] = Metabolic stability in CD-1 mouse liver microsomes assessed as half life at 1 uM preincubated for 5 mins before addition of NADPH by LC-MS/MS method; type: ADME
FaDu [6] = test: Selectivity index, ratio of EC50 for cell cycle arrest in human FADU cells to LC50 for cytotoxicity against human FADU cells; type: functional
Summary of the method: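 G2/M arrest EC50 came from a 24 h dose–response of propidium iodide flow cytometry in FaDu cells. It was compared with the LC50 from a 72 h MTT assay in FaDu cells (triplicate wells, A570, viability relative to DMSO, nonlinear regression).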

[7] = Solubility in 2% DMSO containing 50 mM potassium phosphate buffer solution pH 7.4 at 10 uM by dynamic light scattering method; conditions: pH 7.4, 10 µM
SH-SY5Y = test: Cytotoxicity against human SH-SY5Y cells assessed as reduction in cell viability after 72 hrs by MTT assay; type: functional, cell-based
Summary of the method: (§3)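 Cells plated at an appropriate density and left 24 h to attach, then dosed in triplicate with compound diluted from 10 mM DMSO stocks into full growth medium (added at 2× final concentration). After 72 h, cells PBS-washed and given MTT (0.5 mg/mL in PBS) for 45−60 min. Formazan dissolved in 0.1 M HCl/2-propanol, A570 read (650 nm reference). Viability normalised to DMSO control; LC50 by nonlinear regression.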

FaDu [8] = test: Antitumor activity against human FADU cells xenografted in CD-1 mouse assessed as tumor volume recovery at 10 mg/kg, po qd for 10 days measured between 6 and 9 days; type: functional, organism-based
Summary of the method: (§4)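 FaDu xenografts established in mice, then test agent given by oral gavage once daily for 10 days; tumor volume followed against an untreated control group, with significance assessed at days 3, 6, 9, 13 and 15.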

SK-MEL-28 = test: Cytotoxicity against human SK-MEL-28 cells assessed as reduction in cell viability after 72 hrs by MTT assay; type: functional, cell-based; summary of the method: as §3
Tubulin [9] = biological target: T2, Tubulin (Sus scrofa, UniProt P02554+P02550); test: Inhibition of porcine brain tubulin polymerization assessed as reduction in GTP-induced microtubule assembly after 60 mins by OD340 method
FaDu [10] = test: Cytotoxicity against human FADU multicellular tumor spheroid assessed as effect on normal spheroid growth at 1 uM incubated for 2 to 3 days by light microscop; type: cell-based
Summary of the method: (§5)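 FaDu monoculture spheroids were dosed once and imaged at 0, 2, 4 and 7 days after dosing. Fragmentation and growth were judged against untreated spheroids.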

FaDu [11] = test: Cytotoxicity against human FADU multicellular tumor spheroid assessed as induction of spheroid disruption incubated for 7 days by light microscopy; type: functional, cell-based
Summary of the method: (§6)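 Monocultured FaDu spheroids dosed over a concentration range and imaged at 0, 2, 4 and 7 days post-dosing. Volume followed over time, fragmentation scored at the 7-day end point, and EC50 for disruption derived from 7-day dose–response plots. Two independent experiments, mean ± SEM.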

FaDu [12] = test: Induction of microtubule disruption in human FADU cells assessed as multipolarization of spindle at 50 nM after 24 hrs by immunofluorescence staining method; type: functional, cell-based
[13] = Apparent permeability from apical to basolateral side in human Caco2 cells at 10 uM at pH 7.4 after 60 mins by mass spectrometry; conditions: Caco-2, pH 7.4
FaDu [14] = test: Cytotoxicity against human FADU multicellular tumor spheroid assessed as reduction of spheroid volume by light microscopy; type: functional, cell-based; summary of the method: as §6
FaDu [15] = test: Antitumor activity against human FADU cells xenografted in CD-1 mouse assessed as inhibition of tumor growth at 10 to 20 mg/kg, po qd for 10 days measured at 3 to 9 days; type: functional, organism-based; summary of the method: as §4
FaDu [16] = test: Cell cycle arrest in human FADU cells assessed as accumulation at G2/M phase after 24 hrs by propidium iodide staining-based flow cytometry; type: functional
Summary of the method: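 FaDu cells seeded at 10^5/well, attached overnight, then exposed to compound in full growth medium at 37 °C for 24 h. Cells were trypsinized, fixed in ice-cold 70% ethanol, treated with RNase A (100 μg/mL), stained overnight in the dark with propidium iodide (50 μg/mL), and analysed by flow cytometry with at least 10000 events per sample.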

[17] = Efflux ratio of apparent permeability from basolateral to apical side over apical to basolateral side in human Caco2 cells; conditions: Caco-2
[18] = Apparent permeability from apical to basolateral side in human Caco2 cells assessed as drug recovery at 10 uM at pH 7.4 after 60 mins by mass spectrometry; type: ADME, cell-based; conditions: Caco-2, pH 7.4, read-out: Drug recovery
SCC-4 = test: Cytotoxicity against human SCC4 cells assessed as reduction in cell viability after 72 hrs by MTT assay; type: functional, cell-based; summary of the method: as §3
FaDu [19] = test: Induction of microtubule disruption in human FADU cells at 250 nM after 24 hrs by immunofluorescence staining method; type: functional, cell-based
Tubulin [20] = biological target: T2, Tubulin; test: as §1; type: protein assay; summary of the method: as §2
FaDu [21] = test: Cytotoxicity against human FADU multicellular tumor spheroid assessed as dispersion of cells from the spheroid at 1 uM incubated for 2 to 7 days by light microscopy; type: functional, cell-based; summary of the method: as §5
FaDu [22] = test: Ratio of EC50 for human FADU multicellular tumor spheroid to LC50 for human FADU cells; type: functional
Summary of the method: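 FaDu spheroids were dosed over a range of concentrations, and spheroid volume was measured at the 7-day endpoint. EC50 for disruption came from dose–response plots, combining two independent experiments. This was compared with the 72 h monolayer MTT LC50 (triplicate wells, nonlinear regression, viability relative to DMSO).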

MES-SA/Dx5 = test: Cytotoxicity against multidrug resistant human MES-SA/Dx5 cells assessed as reduction in cell viability after 72 hrs by MTT assay; type: functional, cell-based; summary of the method: as §3
FaDu [23] = test: Cytotoxicity against human FADU cells assessed as reduction in cell viability after 72 hrs by MTT assay; type: functional; conditions: read-out: LC50 (the source's name)
[24] = Solubility in 2% DMSO containing 50 mM potassium phosphate buffer solution at pH 7.4 by dynamic light scattering method; conditions: 50 mM potassium phosphate buffer with 2% DMSO
MES-SA = test: Cytotoxicity against human MES-SA cells assessed as reduction in cell viability after 72 hrs by MTT assay; type: functional, cell-based; summary of the method: as §3
[25] = Aqueous solubility of the compound by UV-HPLC
[26] = Solubility in 2% DMSO containing 50 mM potassium phosphate buffer solution pH 7.4 at 1 uM by dynamic light scattering method; type: physicochemical; conditions: pH 7.4, 1 µM

With `CC[C@]1(O)C[C@H]2CN(CCc3c([nH]c4ccccc34)[C@@](C(=O)OC)(c3cc4c(cc3OC)N(C=O)[C@H]3[C@@](O)(C(=O)OC)[C@H](OC(C)=O)[C@]5(CC)C=CCN6CC[C@]43[C@@H]65)C2)C1` the Activity (Tubulin (Sus scrofa) [1]) was “Active”, the Ratio IC50 (Tubulin (Sus scrofa) [2]) was 2 and the Activity (Tubulin (Sus scrofa) [3]) was “Active”. For the same compound, the Activity (Tubulin (Sus scrofa) [4]) was “inactive”.
For `COCCn1cc(C(=O)C(=O)Nc2ccc(OC(C)C)nc2)c2ccccc21`, the half-life at 1 µM [5] was 1.65 h, the Ratio (FaDu [6]) was 2 and the solubility [7] was “soluble”. The Activity (SH-SY5Y) was “Active”, the TGI (FaDu [8]) was “inactive” and the Activity (SK-MEL-28) was “Active”. The IC50 (Tubulin [9]) was 6600 nM, the Activity (Tubulin (Sus scrofa) [1]) was “inactive” and the Activity (FaDu [10]) was “Non-toxic”. For the same compound, the Activity (FaDu [11]) was “Dose-dependent effect”, the EC50 (FaDu [11]; 168 h) was 113 nM and the Activity (FaDu [12]) was “Active”. The Papp A→B at 1 h, 10 µM [13] was 15.2 ×10⁻⁶ cm/s, the Activity (FaDu [14]) was “Dose-dependent effect” and the TGI (FaDu [15]) was “Active”. For the same compound, the Activity (Tubulin (Sus scrofa) [3]) was “Active”, the Activity (FaDu [16]) was “Dose-dependent effect” and the EC50 (FaDu [16]) was 90 nM. For the same compound, the efflux ratio [17] was 0.9, the recovery at 1 h, 10 µM [18] was under 50% and the Activity (SCC-4) was “Active”. For the same compound, the Activity (FaDu [19]) was “Active”, the IC50 (Tubulin [20]) was 500 nM and the Activity (FaDu [21]) was “Active”. For the same compound, the Ratio (FaDu [22]) was 2, the Activity (MES-SA/Dx5) was “Active” and the CC50 (FaDu [23]) was 55 nM. For the same compound, the solubility kinetic [24] was 10 µM (≈ 3.81 µg/mL) and the Activity (MES-SA) was “Active”.
With `O=C(Nc1ccncc1)C(=O)c1cn(Cc2ccc(Cl)cc2)c2ccccc12` [INDIBULIN] the solubility [7] was “Insoluble”, the Activity (SH-SY5Y) was “Active” and the Activity (SK-MEL-28) was “Active”. The solubility [25] was at most 1 µM, the solubility [26] was “Insoluble” and the Activity (SCC-4) was “Active”. For the same compound, the Activity (MES-SA/Dx5) was “Active”, the CC50 (FaDu [23]) was 32 nM and the Activity (MES-SA) was “Active”.
